According to ChEMBL document CHEMBL3734675, “Synthesis, antimycobacterial and antibacterial activity of fluoroquinolone derivatives containing an 3-alkoxyimino-4-(cyclopropylanimo)methylpyrrolidine moiety” (2015):
Converted amounts (≈) assume the structure as drawn.

Columns and labels:
Format in all cases: functional
Pseudomonas aeruginosa [1] = test: Antibacterial activity against Pseudomonas aeruginosa 14-14 after 18 to 24 hrs by two-fold serial dilution method
Method in brief: (§1)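 Twofold serial dilution in agar media against Gram-positive and Gram-negative strains. Plates incubated at 35 °C for 18–24 h. MIC read as the lowest compound concentration giving complete inhibition of bacterial growth.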

Escherichia coli [2] = test: Antibacterial activity against extended-spectrum beta-lactamase producing Escherichia coli 14-2 after 18 to 24 hrs by two-fold serial dilution method; method in brief: as §1
Klebsiella pneumoniae [3] = test: Antibacterial activity against Klebsiella pneumoniae 14-4 after 18 to 24 hrs by two-fold serial dilution method; method in brief: as §1
Staphylococcus aureus [4] = test: Antibacterial activity against Staphylococcus aureus CMCC 26003 after 18 to 24 hrs by two-fold serial dilution method; method in brief: as §1
Staphylococcus aureus [5] = test: Antibacterial activity against methicillin-resistant Staphylococcus aureus 14-4 after 18 to 24 hrs by two-fold serial dilution method
Method in brief: (§2)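 Agar media, standard twofold serial dilution. MIC is the lowest concentration giving complete inhibition of bacterial growth after incubation at 35 °C for 18–24 h. Ciprofloxacin and levofloxacin were run as comparators.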

Klebsiella pneumoniae [6] = test: Antibacterial activity against Klebsiella pneumoniae 14-2 after 18 to 24 hrs by two-fold serial dilution method; method in brief: as §1
Pseudomonas aeruginosa [7] = test: Antibacterial activity against Pseudomonas aeruginosa 14-16 after 18 to 24 hrs by two-fold serial dilution method; method in brief: as §1
Staphylococcus aureus [8] = test: Antibacterial activity against methicillin-sensitive Staphylococcus aureus 14-1 after 18 to 24 hrs by two-fold serial dilution method; method in brief: as §1
Pseudomonas aeruginosa [9] = test: Antibacterial activity against Pseudomonas aeruginosa 14-15 after 18 to 24 hrs by two-fold serial dilution method; method in brief: as §1
Escherichia coli [10] = test: Antibacterial activity against Escherichia coli 14-2 after 18 to 24 hrs by two-fold serial dilution method; method in brief: as §1
Staphylococcus aureus [11] = test: Antibacterial activity against methicillin-sensitive Staphylococcus aureus 14-4 after 18 to 24 hrs by two-fold serial dilution method; method in brief: as §1
Enterococcus faecium [12] = test: Antibacterial activity against Enterococcus faecium 14-6 after 18 to 24 hrs by two-fold serial dilution method; method in brief: as §1
Streptococcus pneumoniae = test: Antibacterial activity against methicillin-resistant Streptococcus pneumoniae ATCC 19615 after 18 to 24 hrs by two-fold serial dilution method; method in brief: as §2
Klebsiella pneumoniae [13] = test: Antibacterial activity against Klebsiella pneumoniae 14-3 after 18 to 24 hrs by two-fold serial dilution method; method in brief: as §1
Escherichia coli [14] = test: Antibacterial activity against Escherichia coli 14-1 after 18 to 24 hrs by two-fold serial dilution method; method in brief: as §1
Escherichia coli [15] = test: Antibacterial activity against Escherichia coli ATCC 25922 after 18 to 24 hrs by two-fold serial dilution method; method in brief: as §1
Enterococcus faecium [16] = test: Antibacterial activity against Enterococcus faecium 14-5 after 18 to 24 hrs by two-fold serial dilution method; method in brief: as §1
Enterococcus faecalis [17] = test: Antibacterial activity against Enterococcus faecalis 14-2 after 18 to 24 hrs by two-fold serial dilution method; method in brief: as §1
Escherichia coli [18] = test: Antibacterial activity against extended-spectrum beta-lactamase producing Escherichia coli 14-1 after 18 to 24 hrs by two-fold serial dilution method; method in brief: as §1
[19] = system: Staphylococcus epidermidis; test: Antibacterial activity against methicillin-resistant Staphylococcus epidermidis 14-39 after 18 to 24 hrs by two-fold serial dilution method; method in brief: as §2
[20] = system: Staphylococcus epidermidis; test: Antibacterial activity against methicillin-resistant Staphylococcus epidermidis 14-21 after 18 to 24 hrs by two-fold serial dilution method; method in brief: as §2
Klebsiella pneumoniae [21] = test: Antibacterial activity against extended-spectrum beta-lactamase producing Klebsiella pneumoniae 14-18 after 18 to 24 hrs by two-fold serial dilution method; method in brief: as §1
Klebsiella pneumoniae [22] = test: Antibacterial activity against extended-spectrum beta-lactamase producing Klebsiella pneumoniae 14-17 after 18 to 24 hrs by two-fold serial dilution method; method in brief: as §1
Staphylococcus aureus [23] = test: Antibacterial activity against methicillin-resistant Staphylococcus aureus 14-5 after 18 to 24 hrs by two-fold serial dilution method; method in brief: as §2
Klebsiella pneumoniae [24] = test: Antibacterial activity against extended-spectrum beta-lactamase producing Klebsiella pneumoniae 14-19 after 18 to 24 hrs by two-fold serial dilution method; method in brief: as §1
Enterococcus faecalis [25] = test: Antibacterial activity against Enterococcus faecalis 14-1 after 18 to 24 hrs by two-fold serial dilution method; method in brief: as §1
[26] = system: Staphylococcus epidermidis; test: Antibacterial activity against methicillin-resistant Staphylococcus epidermidis 14-22 after 18 to 24 hrs by two-fold serial dilution method; method in brief: as §2
Enterococcus faecium [27] = test: Antibacterial activity against Enterococcus faecium 14-2 after 18 to 24 hrs by two-fold serial dilution method; method in brief: as §1
Klebsiella pneumoniae [28] = test: Antibacterial activity against Klebsiella pneumoniae 14-1 after 18 to 24 hrs by two-fold serial dilution method; method in brief: as §1
Pseudomonas aeruginosa [29] = test: Antibacterial activity against Pseudomonas aeruginosa 14-9 after 18 to 24 hrs by two-fold serial dilution method; method in brief: as §1
[30] = system: Staphylococcus epidermidis; test: Antibacterial activity against methicillin-resistant Staphylococcus epidermidis 14-37 after 18 to 24 hrs by two-fold serial dilution method; method in brief: as §2
Staphylococcus aureus [31] = test: Antibacterial activity against methicillin-sensitive Staphylococcus aureus 14-3 after 18 to 24 hrs by two-fold serial dilution method; method in brief: as §1
[32] = system: Staphylococcus epidermidis; test: Antibacterial activity against methicillin-sensitive Staphylococcus epidermidis 14-2 after 18 to 24 hrs by two-fold serial dilution method; method in brief: as §1
Pseudomonas aeruginosa [33] = test: Antibacterial activity against Pseudomonas aeruginosa ATCC 27853 after 18 to 24 hrs by two-fold serial dilution method; method in brief: as §1
[34] = system: Mycobacterium tuberculosis; test: Antimycobacterial activity against Mycobacterium tuberculosis H37Rv ATCC 27294 incubated for 7 days by microplate Alamar Blue assay; details: H37Rv ATCC 27294, 168 h
Method in brief: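 Fluorescence read-out. MIC is the lowest concentration that reduces fluorescence by at least 90% relative to the mean of replicate bacterium-only controls. Isoniazid and rifampicin were included as reference drugs.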

SMILES | MIC (Pseudomonas aeruginosa [1]) [µg/mL] | MIC (Escherichia coli [2]) [µg/mL] | MIC (Klebsiella pneumoniae [3]) [µg/mL] | MIC (Staphylococcus aureus [4]) [µg/mL] | MIC (Klebsiella pneumoniae [6]) [µg/mL] | MIC (Pseudomonas aeruginosa [7]) [µg/mL] | MIC (Staphylococcus aureus [8]) [µg/mL] | MIC (Pseudomonas aeruginosa [9]) [µg/mL] | MIC (Escherichia coli [10]) [µg/mL] | MIC (Staphylococcus aureus [11]) [µg/mL] | MIC (Enterococcus faecium [12]) [µg/mL] | MIC (Streptococcus pneumoniae) [µg/mL] | MIC (Klebsiella pneumoniae [13]) [µg/mL] | MIC (Escherichia coli [14]) [µg/mL] | MIC (Escherichia coli [15]) [µg/mL] | MIC (Enterococcus faecium [16]) [µg/mL] | MIC (Enterococcus faecalis [17]) [µg/mL] | MIC (Escherichia coli [18]) [µg/mL] | MIC [19] [µg/mL] | MIC90 [34] [µg/mL] | also measured
CO/N=C1/CN(c2c(F)cc3c(=O)c(C(=O)O)cn4c3c2OC[C@@H]4CF)CC1(C)CNC1CC1 (stereo not given in full) | 128 (≈ 269 µM) | > 128 | 128 (≈ 269 µM) | < 0.008 | > 128 | 64 (≈ 134 µM) | 4 (≈ 8.39 µM) | 128 (≈ 269 µM) | > 128 | 0.03 (≈ 0.063 µM) | 16 (≈ 33.6 µM) | 0.25 (≈ 0.525 µM) | 128 (≈ 269 µM) | > 128 | 2 (≈ 4.2 µM) | 4 (≈ 8.39 µM) | 0.5 (≈ 1.05 µM) | 8 (≈ 16.8 µM) | 2 (≈ 4.2 µM) | – | MIC (Staphylococcus aureus [5]): 8 µg/mL (≈ 16.8 µM); MIC [20]: 16 µg/mL (≈ 33.6 µM); MIC (Klebsiella pneumoniae [21]): 32 µg/mL (≈ 67.2 µM); MIC (Klebsiella pneumoniae [22]): 32 µg/mL (≈ 67.2 µM); MIC (Staphylococcus aureus [23]): 4 µg/mL (≈ 8.39 µM); MIC (Klebsiella pneumoniae [24]): > 128 µg/mL; MIC (Enterococcus faecalis [25]): 16 µg/mL (≈ 33.6 µM); MIC [26]: 4 µg/mL (≈ 8.39 µM); MIC (Enterococcus faecium [27]): 8 µg/mL (≈ 16.8 µM); MIC (Klebsiella pneumoniae [28]): > 128 µg/mL; MIC (Pseudomonas aeruginosa [29]): 32 µg/mL (≈ 67.2 µM); MIC [30]: 16 µg/mL (≈ 33.6 µM); MIC (Staphylococcus aureus [31]): 0.03 µg/mL (≈ 0.063 µM); MIC [32]: 16 µg/mL (≈ 33.6 µM); MIC (Pseudomonas aeruginosa [33]): 32 µg/mL (≈ 67.2 µM)
CO/N=C1/CN(c2c(F)cc3c(=O)c(C(=O)O)cn(C4CC4)c3c2OC)CC1CNC1CC1 (stereo not given) | 128 (≈ 279 µM) | > 128 | > 128 | 8 (≈ 17.4 µM) | > 128 | 128 (≈ 279 µM) | > 128 | 128 (≈ 279 µM) | > 128 | > 128 | > 128 | 64 (≈ 140 µM) | > 128 | > 128 | 32 (≈ 69.8 µM) | > 128 | 64 (≈ 140 µM) | 128 (≈ 279 µM) | > 128 | > 32 | MIC [20]: > 128 µg/mL; MIC (Klebsiella pneumoniae [21]): > 128 µg/mL; MIC (Klebsiella pneumoniae [22]): > 128 µg/mL; MIC (Staphylococcus aureus [23]): > 128 µg/mL; MIC (Klebsiella pneumoniae [24]): > 128 µg/mL; MIC (Enterococcus faecalis [25]): > 128 µg/mL; MIC [26]: > 128 µg/mL; MIC (Enterococcus faecium [27]): > 128 µg/mL; MIC (Klebsiella pneumoniae [28]): > 128 µg/mL; MIC (Pseudomonas aeruginosa [29]): 128 µg/mL (≈ 279 µM); MIC [30]: > 128 µg/mL; MIC (Staphylococcus aureus [31]): > 128 µg/mL; MIC [32]: > 128 µg/mL; MIC (Pseudomonas aeruginosa [33]): 128 µg/mL (≈ 279 µM)
CO/N=C1/CN(c2nc3c(cc2F)c(=O)c(C(=O)O)cn3C2CC2)CC1CNC1CC1 (stereo not given) | 32 (≈ 74.5 µM) | > 128 | > 128 | < 0.008 | 128 (≈ 298 µM) | 32 (≈ 74.5 µM) | 8 (≈ 18.6 µM) | 32 (≈ 74.5 µM) | > 128 | 8 (≈ 18.6 µM) | 32 (≈ 74.5 µM) | 4 (≈ 9.31 µM) | 128 (≈ 298 µM) | > 128 | 0.5 (≈ 1.16 µM) | 16 (≈ 37.3 µM) | 0.5 (≈ 1.16 µM) | 16 (≈ 37.3 µM) | 16 (≈ 37.3 µM) | 0.44 (≈ 1.02 µM) | MIC (Staphylococcus aureus [5]): > 128 µg/mL; MIC [20]: 16 µg/mL (≈ 37.3 µM); MIC (Klebsiella pneumoniae [21]): 16 µg/mL (≈ 37.3 µM); MIC (Klebsiella pneumoniae [22]): 16 µg/mL (≈ 37.3 µM); MIC (Staphylococcus aureus [23]): 8 µg/mL (≈ 18.6 µM); MIC (Klebsiella pneumoniae [24]): 32 µg/mL (≈ 74.5 µM); MIC (Enterococcus faecalis [25]): 64 µg/mL (≈ 149 µM); MIC [26]: 16 µg/mL (≈ 37.3 µM); MIC (Enterococcus faecium [27]): 32 µg/mL (≈ 74.5 µM); MIC (Klebsiella pneumoniae [28]): 128 µg/mL (≈ 298 µM); MIC (Pseudomonas aeruginosa [29]): 8 µg/mL (≈ 18.6 µM); MIC [30]: 32 µg/mL (≈ 74.5 µM); MIC (Staphylococcus aureus [31]): 4 µg/mL (≈ 9.31 µM); MIC [32]: > 128 µg/mL; MIC (Pseudomonas aeruginosa [33]): 16 µg/mL (≈ 37.3 µM)
NNC(=O)c1ccncc1 [ISONIAZID] | – | – | – | – | – | – | – | – | – | – | – | – | – | – | – | – | – | – | – | 0.05 (≈ 0.365 µM) | –
CO[C@H]1/C=C/O[C@@]2(C)Oc3c(C)c(O)c4c(O)c(c(/C=N/N5CCN(C)CC5)c(O)c4c3C2=O)NC(=O)/C(C)=C\C=C\[C@H](C)[C@H](O)[C@@H](C)[C@@H](O)[C@@H](C)[C@H](OC(C)=O)[C@@H]1C [RIFAMPIN] | – | – | – | – | – | – | – | – | – | – | – | – | – | – | – | – | – | – | – | 0.05 (≈ 0.0608 µM) | –
